Measurements reported in ChEMBL document CHEMBL2412972, “Design, synthesis and biological evaluation of novel triaryl (Z)-olefins as tamoxifen analogues” (Bioorg Med Chem Lett, 2013).
The source made the active and inactive calls. The rule behind the calls is not given here.

What was measured:
MCF7 [1] = experiment: Induction of apoptosis in human MCF7 cells assessed as caspase 3/7 activation after 72 hrs by luminescence assay; format: functional, cell-based
Procedure, shortened: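 MCF-7 cells were plated at 1×10^4 per well, incubated for 24 h, then treated for 72 h. Caspase-3/7 activity was measured with a Caspase-Glo luminogenic DEVD substrate, and luminescence was reported as relative light units. Compared with DMSO vehicle; mean ± SD, n = 6.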

MCF7 [2] = experiment: Antiproliferative activity against human MCF7 cells after 72 hrs by MTT assay; format: functional, cell-based; details: MCF7, 72 h
Procedure, shortened: (§1)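 Cells were seeded in 96-well plates for 24 h, then exposed to a range of concentrations for 72 h in DMEM/F-12 with 5% FBS. DMSO vehicle controls were matched. MTT was added at 0.5 mg/ml for 2 h at 37 °C, solubilized in DMSO, and read at 570 nm. IC50 is the concentration giving 50% cell death relative to DMSO control. Mean ± SD, n = 6.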

MDA-MB-231 [3] = experiment: Antiproliferative activity against human MDA-MB-231 cells after 72 hrs by MTT assay; format: functional, cell-based; details: MDA-MB-231, 72 h; procedure, shortened: as §1
MCF7 [4] = experiment: Ratio of tamoxifen IC50 to compound IC50 for human MCF7 cells after 72 hrs by MTT assay; format: functional
MCF7 [5] = experiment: Antiproliferative activity against human MCF7 cells at 5 uM after 72 hrs by MTT assay in presence of estradiol; format: functional, cell-based
Procedure, shortened: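 MCF-7 cells (ATCC) were maintained in DMEM/F-12 with 10% FBS at 37 °C and 5% CO2. They were seeded for 24 h, then treated with 5 µM test agent for 72 h in 5% FBS medium, with and without estradiol. Read-out was MTT absorbance at 570 nm, expressed as percent of control wells. Two experiments, each with six replicates; mean ± SD.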

MDA-MB-231 [6] = experiment: Ratio of tamoxifen IC50 to compound IC50 for human MDA-MB-231 cells after 72 hrs by MTT assay; format: functional

IC50 (MCF7 [2])	IC50 (MDA-MB-231 [3])	Compound	Activity (MCF7 [1])	Ratio IC50 (MCF7 [4])	Activity (MCF7 [5])	Ratio IC50 (MDA-MB-231 [6])
5.58 µM	13 µM	C/C(=C(\c1ccccc1)c1ccc(OCCN2CCNCC2)cc1)c1ccc(F)cc1	Active	2	Active	2
86.3 µM	> 100 µM	C/C(=C(\c1ccccc1)c1ccc(OCCN2CCN(C)CC2)cc1)c1ccc(F)cc1	–	–	–	–
> 100 µM	> 100 µM	C/C(=C(\c1ccccc1)c1ccc(OCCN2CCNCC2)cc1)c1ccccc1	–	–	–	–
55.5 µM	73.5 µM	C/C(=C(\c1ccccc1)c1ccc(OCCN2CCCCC2)cc1)c1ccccc1	–	–	–	–
16.6 µM	43 µM	C/C(=C(\c1ccccc1)c1ccc(OCCN2CCCCC2)cc1)c1ccc(F)cc1	–	–	–	–
6.75 µM	10.5 µM	C/C(=C(\c1ccccc1)c1ccc(OCCN2CCN(C)CC2)cc1)c1ccccc1	Active	2	Active	2

Compound	IC50 (MCF7 [2])	IC50 (MDA-MB-231 [3])	Activity (MCF7 [1])	Ratio IC50 (MCF7 [4])	Activity (MCF7 [5])	Ratio IC50 (MDA-MB-231 [6])
CC/C(=C(\c1ccccc1)c1ccc(OCCN(C)C)cc1)c1ccccc1 [TAMOXIFEN]	28 µM	64.8 µM	–	–	–	–
